# In ChEMBL document CHEMBL4689842, “EUbOPEN Chemogenomics Library wave 1” (2021):
# System: U2OS
# Test: Multiplex assay against U2OS
# Type: toxicity, cell-based
# Conditions: human
# Procedure, shortened: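 Cells were classed with CellPathfinder machine-learning gating, first as Hoechst high-intensity objects or normal cells, then (normal cells) as healthy, pyknosed or fragmented nuclei, and finally (pyknosed cells) as mitotic or apoptotic. Staining of live cells at seeding used Hoechst33342, BioTracker Green Microtubule Cytoskeleton Dye, MitoTracker Red and Annexin V Alexa Fluor 680, with imaging on a CQ1 microscope at 37°C and 5% CO2 after compound addition. Tubulin, mitochondrial-mass and membrane-permeability phenotypes are per cents of healthy-nucleus cells.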
# [1] = 12 h, 1 µM, compound concentration 1 uM, replicate 1
# [2] = 12 h, 1 µM, compound concentration 1 uM, replicate 2
# [3] = 12 h, 10 µM, compound concentration 10 uM, replicate 1
# [4] = 12 h, 10 µM, compound concentration 10 uM, replicate 2
# [5] = 24 h, 1 µM, compound concentration 1 uM, replicate 1
# [6] = 24 h, 1 µM, compound concentration 1 uM, replicate 2
# [7] = 24 h, 10 µM, compound concentration 10 uM, replicate 1
# [8] = 24 h, 10 µM, compound concentration 10 uM, replicate 2
# [9] = 48 h, 1 µM, compound concentration 1 uM, replicate 1
# [10] = 48 h, 1 µM, compound concentration 1 uM, replicate 2
# [11] = 48 h, 10 µM, compound concentration 10 uM, replicate 1
# [12] = 48 h, 10 µM, compound concentration 10 uM, replicate 2
structure (smiles),measurement,setting,value
CN(C)C/C=C/C(=O)Nc1cc2c(Nc3ccc(F)c(Cl)c3)ncnc2cc1O[C@H]1CCOC1.O=C(O)/C=C\C(=O)O.O=C(O)/C=C\C(=O)O [AFATINIB DIMALEATE],Population Apoptotic (%),[1],56%
same,Population Fragmented Nuclei (%),[1],4%
same,Population Healthy Nuclei (%),[1],85%
same,Population Hoechst High Intensity Objects (%),[1],3%
same,Population Membrane Permeable-Phenotype (%),[1],20%
same,Population Mitochondria Different-Phenotype (%),[1],8%
same,Population Mitotic Cells (%),[1],43%
same,Population Normal (%),[1],96%
same,Population Pyknosed Nuclei (%),[1],10%
same,Population Tubulin-Different-Phenotype (%),[1],18%
same,Population Apoptotic (%),[2],37%
same,Population Fragmented Nuclei (%),[2],7%
same,Population Healthy Nuclei (%),[2],86%
same,Population Hoechst High Intensity Objects (%),[2],11%
same,Population Membrane Permeable-Phenotype (%),[2],14%
same,Population Mitochondria Different-Phenotype (%),[2],18%
same,Population Mitotic Cells (%),[2],62%
same,Population Normal (%),[2],88%
same,Population Pyknosed Nuclei (%),[2],6%
same,Population Tubulin-Different-Phenotype (%),[2],24%
same,Population Apoptotic (%),[3],62%
same,Population Healthy Nuclei (%),[3],56%
same,Population Hoechst High Intensity Objects (%),[3],2%
same,Population Membrane Permeable-Phenotype (%),[3],25%
same,Population Mitochondria Different-Phenotype (%),[3],37%
same,Population Mitotic Cells (%),[3],37%
same,Population Normal (%),[3],97%
same,Population Pyknosed Nuclei (%),[3],26%
same,Population Tubulin-Different-Phenotype (%),[3],89%
same,Population Apoptotic (%),[4],68%
same,Population Fragmented Nuclei (%),[4],16%
same,Population Healthy Nuclei (%),[4],47%
same,Population Hoechst High Intensity Objects (%),[4],13%
same,Population Membrane Permeable-Phenotype (%),[4],18%
same,Population Mitochondria Different-Phenotype (%),[4],62%
same,Population Mitotic Cells (%),[4],31%
same,Population Normal (%),[4],86%
same,Population Pyknosed Nuclei (%),[4],35%
same,Population Tubulin-Different-Phenotype (%),[4],86%
same,Population Apoptotic (%),[5],72%
same,Population Fragmented Nuclei (%),[5],6%
same,Population Healthy Nuclei (%),[5],85%
same,Population Hoechst High Intensity Objects (%),[5],1%
same,Population Membrane Permeable-Phenotype (%),[5],16%
same,Population Mitochondria Different-Phenotype (%),[5],10%
same,Population Mitotic Cells (%),[5],27%
same,Population Normal (%),[5],98%
same,Population Pyknosed Nuclei (%),[5],8%
same,Population Tubulin-Different-Phenotype (%),[5],20%
same,Population Apoptotic (%),[6],75%
same,Population Fragmented Nuclei (%),[6],7%
same,Population Healthy Nuclei (%),[6],87%
same,Population Hoechst High Intensity Objects (%),[6],10%
same,Population Membrane Permeable-Phenotype (%),[6],15%
same,Population Mitochondria Different-Phenotype (%),[6],21%
same,Population Mitotic Cells (%),[6],25%
same,Population Normal (%),[6],89%
same,Population Pyknosed Nuclei (%),[6],5%
same,Population Tubulin-Different-Phenotype (%),[6],24%
same,Population Apoptotic (%),[7],81%
same,Population Fragmented Nuclei (%),[7],10%
same,Population Healthy Nuclei (%),[7],65%
same,Population Membrane Permeable-Phenotype (%),[7],26%
same,Population Mitochondria Different-Phenotype (%),[7],66%
same,Population Mitotic Cells (%),[7],18%
same,Population Pyknosed Nuclei (%),[7],24%
same,Population Tubulin-Different-Phenotype (%),[7],49%
same,Population Apoptotic (%),[8],93%
same,Population Fragmented Nuclei (%),[8],22%
same,Population Healthy Nuclei (%),[8],41%
same,Population Hoechst High Intensity Objects (%),[8],8%
same,Population Membrane Permeable-Phenotype (%),[8],29%
same,Population Mitochondria Different-Phenotype (%),[8],72%
same,Population Mitotic Cells (%),[8],6%
same,Population Normal (%),[8],91%
same,Population Pyknosed Nuclei (%),[8],36%
same,Population Tubulin-Different-Phenotype (%),[8],47%
Nc1ccc(C(=O)Nc2cccc(-c3nc(N4CCOCC4)c4oc5ncccc5c4n3)c2)cn1,Population Apoptotic (%),[1],42%
same,Population Fragmented Nuclei (%),[1],20%
same,Population Healthy Nuclei (%),[1],64%
same,Population Hoechst High Intensity Objects (%),[1],10%
same,Population Mitochondria Different-Phenotype (%),[1],36%
same,Population Mitotic Cells (%),[1],57%
same,Population Normal (%),[1],89%
same,Population Pyknosed Nuclei (%),[1],15%
same,Population Tubulin-Different-Phenotype (%),[1],54%
same,Total Cell Count,[1],215
same,Population Apoptotic (%),[2],9%
same,Population Healthy Nuclei (%),[2],61%
same,Population Mitochondria Different-Phenotype (%),[2],21%
same,Population Mitotic Cells (%),[2],90%
same,Population Pyknosed Nuclei (%),[2],17%
same,Population Tubulin-Different-Phenotype (%),[2],28%
same,Total Cell Count,[2],55
same,Population Apoptotic (%),[3],56%
same,Population Fragmented Nuclei (%),[3],57%
same,Population Healthy Nuclei (%),[3],24%
same,Population Hoechst High Intensity Objects (%),[3],21%
same,Population Mitochondria Different-Phenotype (%),[3],83%
same,Population Mitotic Cells (%),[3],43%
same,Population Normal (%),[3],78%
same,Population Pyknosed Nuclei (%),[3],18%
same,Population Tubulin-Different-Phenotype (%),[3],93%
same,Total Cell Count,[3],191
same,Population Apoptotic (%),[4],51%
same,Population Fragmented Nuclei (%),[4],62%
same,Population Healthy Nuclei (%),[4],15%
same,Population Hoechst High Intensity Objects (%),[4],19%
same,Population Mitochondria Different-Phenotype (%),[4],76%
same,Population Mitotic Cells (%),[4],48%
same,Population Normal (%),[4],80%
same,Population Pyknosed Nuclei (%),[4],22%
same,Population Tubulin-Different-Phenotype (%),[4],90%
same,Total Cell Count,[4],69
same,Population Apoptotic (%),[5],46%
same,Population Fragmented Nuclei (%),[5],16%
same,Population Healthy Nuclei (%),[5],65%
same,Population Hoechst High Intensity Objects (%),[5],7%
same,Population Mitochondria Different-Phenotype (%),[5],31%
same,Population Mitotic Cells (%),[5],53%
same,Population Normal (%),[5],92%
same,Population Pyknosed Nuclei (%),[5],17%
same,Population Tubulin-Different-Phenotype (%),[5],51%
same,Total Cell Count,[5],221
same,Population Apoptotic (%),[6],21%
same,Population Fragmented Nuclei (%),[6],28%
same,Population Healthy Nuclei (%),[6],52%
same,Population Hoechst High Intensity Objects (%),[6],5%
same,Population Mitochondria Different-Phenotype (%),[6],42%
same,Population Mitotic Cells (%),[6],78%
same,Population Normal (%),[6],95%
same,Population Pyknosed Nuclei (%),[6],18%
same,Population Tubulin-Different-Phenotype (%),[6],27%
same,Total Cell Count,[6],57
same,Population Apoptotic (%),[7],80%
same,Population Fragmented Nuclei (%),[7],59%
same,Population Healthy Nuclei (%),[7],14%
same,Population Hoechst High Intensity Objects (%),[7],23%
same,Population Mitochondria Different-Phenotype (%),[7],88%
same,Population Mitotic Cells (%),[7],19%
same,Population Normal (%),[7],76%
same,Population Pyknosed Nuclei (%),[7],26%
same,Population Tubulin-Different-Phenotype (%),[7],81%
same,Total Cell Count,[7],201
same,Population Apoptotic (%),[8],84%
same,Population Fragmented Nuclei (%),[8],60%
same,Population Healthy Nuclei (%),[8],5%
same,Population Hoechst High Intensity Objects (%),[8],19%
same,Population Mitochondria Different-Phenotype (%),[8],100%
same,Population Mitotic Cells (%),[8],15%
same,Population Normal (%),[8],80%
same,Population Pyknosed Nuclei (%),[8],34%
same,Population Tubulin-Different-Phenotype (%),[8],100%
same,Total Cell Count,[8],80
same,Population Apoptotic (%),[9],57%
same,Population Fragmented Nuclei (%),[9],18%
same,Population Healthy Nuclei (%),[9],60%
same,Population Hoechst High Intensity Objects (%),[9],9%
same,Population Mitochondria Different-Phenotype (%),[9],28%
same,Population Mitotic Cells (%),[9],42%
same,Population Normal (%),[9],90%
same,Population Pyknosed Nuclei (%),[9],21%
same,Population Tubulin-Different-Phenotype (%),[9],45%
same,Total Cell Count,[9],240
same,Population Apoptotic (%),[10],25%
same,Population Fragmented Nuclei (%),[10],28%
same,Population Healthy Nuclei (%),[10],53%
same,Population Hoechst High Intensity Objects (%),[10],7%
same,Population Mitochondria Different-Phenotype (%),[10],22%
same,Population Mitotic Cells (%),[10],75%
same,Population Normal (%),[10],92%
same,Population Pyknosed Nuclei (%),[10],17%
same,Population Tubulin-Different-Phenotype (%),[10],24%
same,Total Cell Count,[10],56
same,Population Fragmented Nuclei (%),[11],62%
same,Population Healthy Nuclei (%),[11],5%
same,Population Hoechst High Intensity Objects (%),[11],23%
same,Population Mitochondria Different-Phenotype (%),[11],76%
same,Population Normal (%),[11],76%
same,Population Pyknosed Nuclei (%),[11],31%
same,Population Tubulin-Different-Phenotype (%),[11],66%
same,Total Cell Count,[11],244
same,Population Apoptotic (%),[12],91%
same,Population Fragmented Nuclei (%),[12],65%
same,Population Healthy Nuclei (%),[12],8%
same,Population Hoechst High Intensity Objects (%),[12],16%
same,Population Mitochondria Different-Phenotype (%),[12],100%
same,Population Mitotic Cells (%),[12],8%
same,Population Normal (%),[12],83%
same,Population Pyknosed Nuclei (%),[12],26%
same,Population Tubulin-Different-Phenotype (%),[12],100%
same,Total Cell Count,[12],98
